# KLK5 inh – blocks human kallikrein 5 protease activity | recombinant hK5, fluorogenic AMC substrate cleavage | 210,000 compounds, 0.59% hits | inhibition, % at 5 µM | Q9Y337;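 active = inhibition of 40% or more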
# Calb biofilm kill – mixtures killing C. albicans biofilm | C. albicans biofilm persisters + clotrimazole, fluorescence viability; primary screen in compound mixtures of four per well | inhibition, % at 7.6 µM | 120,000 compounds, 0.02% hits;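 active = inhibition above 30.3% in the primary screen of four-compound pools, then above 30% when the compound was retested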;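 note: compounds exposed to preformed 24 h biofilms for 48 h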
#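 Test system: C. albicans biofilms. Buffer or medium: RPMI/MOPS medium, pH 7.0. Timing: 48 h compound exposure at 37 °C. Technique: Alamar Blue fluorescence. Evaluation: percent inhibition of biofilm viability.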
# FXIa inh 1536 – factor XIa (human) inhibition | P03951 | purified FXIa, Boc-Glu-Ala-Arg-AMC fluorogenic substrate | inhibition, % at 5 µM | 220,000 compounds, 0.14% hits;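 active = inhibition of at least 40%; inactive = inhibition below 40%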;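 note: fluorescence of freed AMC excited at 355 nm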
# Target sequence (P03951 19-387 limits assumed): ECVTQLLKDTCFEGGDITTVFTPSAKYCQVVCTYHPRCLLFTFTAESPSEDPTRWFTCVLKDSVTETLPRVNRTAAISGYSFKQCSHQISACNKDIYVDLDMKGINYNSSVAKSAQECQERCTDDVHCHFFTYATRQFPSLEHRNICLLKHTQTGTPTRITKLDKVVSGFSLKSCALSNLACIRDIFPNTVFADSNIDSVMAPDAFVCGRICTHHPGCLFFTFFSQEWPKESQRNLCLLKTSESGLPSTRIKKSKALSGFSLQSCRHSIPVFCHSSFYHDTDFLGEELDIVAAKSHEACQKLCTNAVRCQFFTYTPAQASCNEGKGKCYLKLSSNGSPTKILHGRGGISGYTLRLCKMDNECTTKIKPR
# Target sequence (P03951 388-625 limits assumed): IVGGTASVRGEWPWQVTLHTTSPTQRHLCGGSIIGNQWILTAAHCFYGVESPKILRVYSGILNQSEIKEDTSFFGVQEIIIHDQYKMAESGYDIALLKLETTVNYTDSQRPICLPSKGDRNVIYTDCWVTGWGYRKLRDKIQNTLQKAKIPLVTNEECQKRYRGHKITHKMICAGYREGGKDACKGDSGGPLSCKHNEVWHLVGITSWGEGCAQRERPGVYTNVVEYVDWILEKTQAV
# Hep lipid drop – hepatic lipid droplet formation modulation; AML12 mouse hepatocytes, oleate lipid droplets, BODIPY imaging; inhibition, % at 6.5 µM; 240,000 compounds, 0.4% hits; AID 1656;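 active = lipid droplet intensity inhibited by at least 50%, with more than 500 cells counted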
#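 Material: mouse AML12 hepatocyte cell line, fixed after treatment; Timing: compound with oleate, overnight; Technique: high-content imaging of BODIPY-stained droplets and DAPI nuclei; Probe or stimulus: oleate, 100 µM final; Dosing: compound at 6.5 µM only.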
# FXIIa inh – factor XIIa (human) inhibition; inhibition, % at 5 µM; AID 800; purified FXIIa, Boc-QGR-AMC fluorogenic substrate, 2 h; 220,000 compounds, 0.3% hits; P00748; in the data active = inhibition above about 40%
# thrombin 1536 – inhibitors of human thrombin; P00734; alpha-thrombin, Boc-VPR-AMC fluorogenic substrate cleavage; inhibition, % at 5 µM; 220,000 compounds, 0.26% hits; AID 1046;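 active = inhibition at or above 40%; inactive = inhibition below 40%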
#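 System – human alpha-thrombin protein · Reagent – Boc-VPR-AMC substrate, 15 µM final · Compound – 5 µM single dose in 0.2% DMSO · Schedule – reaction at room temperature · Technique – AMC fluorescence at 355 nm excitation and 460 nm emission · Read-out basis – % inhibition relative to enzyme controls and enzyme-free blanks · Control set – no-compound enzyme wells and no-enzyme blanks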
# Lipid drop inh – confirmation of inhibitors of hepatic lipid droplet formation; 870 compounds, 65% hits; AML12 mouse hepatocytes, BODIPY lipid droplet imaging; droplets induced with 100 µM oleic acid; shares compounds with Hep lipid drop; AID 463183; inhibition, % at 5.2 µM;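 active = inhibition of lipid droplet metric at least 50%, with more than 300 cells in each of four replicates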
# AML12 tox img – AML12 hepatocyte cytotoxicity (counter-screen). shares compounds with Hep lipid drop. AML12 mouse hepatocytes, DAPI nuclear morphology cytotoxicity imaging; stronger effect = higher value; cells fed 100 µM oleate overnight. z-score at 5 µM. 870 compounds, 3% hits; in the data active = z-score above about 6.3;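 note: compound exposure lasted overnight at 37 °C before fixation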
# AML12 tox conf – confirmation of cytotoxicity in AML12 mouse hepatocytes; 530 tested, under 10 active; cytotoxicity, % at 50 µM; AML12 mouse hepatocyte viability, ATP luminescence; cells loaded with 100 µM oleic acid; shares compounds with Hep lipid drop; AID 463219;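 active = cytotoxicity above 50% in each of four replicates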;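 note: compound exposure lasted overnight at 37 °C before the ATP read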
# Numbers stand for hits; – = inactive; · = no result given. In the library only some 1.1% were active in any assay of this set; here they are far more common.
SMILES,KLK5 inh,Calb biofilm kill,FXIa inh 1536,Hep lipid drop,FXIIa inh,thrombin 1536,Lipid drop inh,AML12 tox img,AML12 tox conf
CCOc1ccc(CCNC(=O)Cn2cccc2C(=O)c2ccccc2)cc1OCC,–,–,–,84.1,–,–,108.8,–,–
CCOc1cc(N2CCOCC2)c(OCC)cc1NC(=O)COC(=O)c1cccc2ccccc12,–,–,–,55,–,–,101,–,·
COc1ccc(NC(=O)Cc2c(C)n(C(=O)c3ccc(Cl)cc3)c3ccc(OC)cc23)cc1,–,–,–,83,–,–,98,–,·
CCCCN(CCCNC(=O)Cn1nc(CC)n2c(cc3sc(C)cc32)c1=O)Cc1ccccc1,·,·,·,69,·,·,89,–,–
CC1=NN(C(C#N)c2ccc(F)cc2)C(C)(C)C1 (stereo not drawn),·,–,–,–,–,–,·,·,·
COc1ccc(OC)c(NC(=O)c2cc3oc4ccccc4c3cc2O)c1,–,–,–,108.2,–,–,–,–,·
CCc1ccc2oc(-c3ccc(NC(C)=O)cc3)nc2c1,·,·,·,–,·,·,·,·,·
CCOc1ccc(CCNC(=O)CCCn2c(=O)c3cccn3c3cccnc32)cc1OCC,·,·,·,69.2,·,·,88.3,–,–
CCC1(c2ccccc2)NC(=O)N(CC(=O)N(C)Cc2c(F)cccc2Cl)C1=O (stereo not drawn),·,·,·,81,·,·,99,–,–
Nc1nc(-c2ccccc2)c(N=Nc2cccc3ccccc23)s1,–,–,–,113,–,–,115,–,–
COc1ccccc1NC(=O)N1CCCC1C(=O)Nc1ccc2c(c1)OCO2 (stereo not drawn),–,·,–,71,–,–,71,–,–
COc1ccccc1C1C(C#N)=C(N)N(N(C)C)C2=C1C(=O)CC(C)(C)C2 (stereo not drawn),·,·,·,–,·,·,·,·,·
CCCNC(=O)C1CN(S(=O)(=O)c2ccccc2)CCN1S(=O)(=O)c1ccccc1 (stereo not drawn),–,·,–,–,–,–,·,·,·
Cc1cccc2c(C(=O)N3CCN(c4ccccn4)CC3)cc(-c3cccc(Br)c3)nc12,·,·,·,–,·,·,·,·,·
CCCCCC(O)(c1ccc(OCC)cc1)C(CN1CCOCC1)c1ccccc1 (stereo not drawn),·,·,·,54,·,·,73,–,–
O=S(=O)(Cc1ccc(Cl)cc1)c1ncc(CO)n1Cc1ccccc1,–,–,–,–,·,–,·,·,·
CSc1ccc(CN2CCN(C3CCCC3)C(CCO)C2)cc1 (stereo not drawn),·,–,–,55.4,–,–,–,–,·
O=C(c1ccc(F)cc1)n1c(NCc2ccccc2)n[nH]c1=S,–,–,–,–,–,–,·,·,·
COC(=O)c1ccc(COC(=O)CCS(=O)(=O)c2ccc(C)cc2)cc1,–,–,–,–,–,–,·,·,·
CC1=C/C(=N\Nc2ccccc2[N+](=O)[O-])CC(C)(C)C1,–,–,–,76.8,–,–,114.7,–,·
O=C(NC1CCCN(Cc2ccccc2F)C1)C1CCC1 (stereo not drawn),·,·,·,–,·,·,·,·,·
CC(C)c1ccc(/C=N/Nc2cc(N3CCOCC3)nc(N3CCOCC3)n2)cc1,–,–,–,–,–,–,·,·,·
Cc1cc(C(c2ccc(O)cc2)c2cc(C)c(O)cc2C)c(C)cc1O,·,·,·,56,·,·,–,–,·
NC(=O)N\N=C/C=C/C=C/c1ccc(F)cc1,–,–,–,–,–,–,·,·,·
CCOc1ccc(C(=O)OCC(=O)Nc2cc(C)on2)cc1OCC,–,·,–,80,–,–,106,–,–
SMILES,KLK5 inh,Calb biofilm kill,FXIa inh 1536,Hep lipid drop,FXIIa inh,thrombin 1536,Lipid drop inh,AML12 tox img,AML12 tox conf
COc1ccc(OC)c(/C=C2\Oc3cc(OCC(=O)N4CCC(C(=O)O)CC4)ccc3C2=O)c1,·,·,·,–,·,·,·,·,·
CCN1CCN(c2cc(C)c3cc(NC(=O)CCC(=O)Nc4ccc(OC)cc4OC)ccc3n2)CC1,·,·,·,89,·,·,94,–,–
CCOc1ccc(CCNC(=O)CSc2cc(=O)n(C)c3ccccc23)cc1OCC,–,–,–,98,–,–,106,–,–
O=C(CSc1nc(-c2ccco2)cc(C(F)(F)F)n1)Nc1ccc(C(=O)N2CCOCC2)cc1,–,–,–,59,–,–,90,–,–
COc1ccc(C(=O)N2CCCC(Nc3ccc(C(C)C)cc3)C2)c(OC)n1 (stereo not drawn),·,·,·,–,·,·,·,·,·
COc1ccc(/C=c2\s/c(=C\C(=O)C(C)(C)C)[nH]c2=O)cc1O,–,–,–,–,–,–,·,·,·
COc1ccc(C(=S)N2CCCC2)cc1Br,·,·,·,–,·,·,·,·,·
CCOc1ccc(CCNC(=O)Cn2nc(C)n3cccc3c2=O)cc1OCC,·,·,·,78.9,·,·,103.8,–,–
COCCNC(=S)N1CCc2cc(OC)c(OC)cc2C1COc1cc(C)cc(C)c1 (stereo not drawn),–,–,–,62,–,–,90,–,–
Cc1cc(C)c(O)c(-c2n[nH]c3c2C(c2cccc(O)c2)N(Cc2ccco2)C3=O)c1 (stereo not drawn),–,–,–,–,–,–,·,·,·
CCCCc1n[nH]c2c1C(=O)CC(C)(C)C2,–,·,–,·,–,–,·,·,·
